Bioassay records deposited in PubChem by Sanford-Burnham Center for Chemical Genomics.
hIAP act: increases human intestinal alkaline phosphatase activity; purified human IAP, CDP-Star luminescence, 30 min; active compounds read high; 1 = vehicle-only enzyme, 0 = enzyme-free background; activation factor at 10 µM; 330,000 tested, 0.16% active;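 active = activation factor of the enzyme at least 2-fold when tested at 20 µM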
Target sequence (P09923 whole entry, looked up): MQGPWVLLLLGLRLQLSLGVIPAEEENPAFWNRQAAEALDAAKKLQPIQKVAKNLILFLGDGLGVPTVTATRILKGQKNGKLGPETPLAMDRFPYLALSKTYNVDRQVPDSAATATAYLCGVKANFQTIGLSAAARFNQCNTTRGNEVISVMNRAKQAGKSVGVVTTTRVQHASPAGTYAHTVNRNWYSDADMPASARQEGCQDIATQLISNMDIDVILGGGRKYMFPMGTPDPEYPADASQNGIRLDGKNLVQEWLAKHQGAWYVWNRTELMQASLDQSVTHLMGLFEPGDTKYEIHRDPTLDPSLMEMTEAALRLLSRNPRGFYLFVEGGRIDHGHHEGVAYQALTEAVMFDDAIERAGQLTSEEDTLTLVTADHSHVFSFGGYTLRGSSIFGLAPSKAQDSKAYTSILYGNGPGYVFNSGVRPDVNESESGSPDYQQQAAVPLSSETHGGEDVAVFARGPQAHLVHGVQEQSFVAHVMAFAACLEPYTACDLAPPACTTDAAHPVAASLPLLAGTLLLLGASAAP
bIAP inhibitor: intestinal alkaline phosphatase (bovine) inhibition. AID 1019. purified bovine IAP, CDP-star luminescence, 30 min. inhibition, % at 20 µM. 190,000 tested, under 10 active;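 active = over 50% inhibition of intestinal alkaline phosphatase at 20 µM in the single-dose screen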
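System: purified bovine intestinal alkaline phosphatase (IAP) enzyme; Input: IAP diluted 1/65,000,000 in the well; Measured by: CDP-star luminescence signal; Compound dosing: 20 µM single dose; Incubation: 30 min reaction at room temperature.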
bIAP act: intestinal alkaline phosphatase (bovine) activation; AID 1016; activation factor at 20 µM; purified bovine IAP, CDP-star luminescence, 30 min; active compounds read high; fold of DMSO-control signal, blank-subtracted; 200,000 tested, 0.17% active;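 active = activation factor of 2 or more at 20 µM, a signal rise over negative controls twice the positive control's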
hIAP block: blocks human intestinal alkaline phosphatase; P09923; purified IAP, CDP-Star luminescence, 30 min; inhibition, % at 10 µM; 330,000 tested, 0.12% active; AID 2544;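 active = inhibition reaching a set limit with compound at 10 µM in the primary screen, cut at about 35% in these data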;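 also: plate controls were DMSO wells with enzyme for no effect and no-enzyme buffer wells for full effect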
mIAP activ: increases mouse intestinal alkaline phosphatase activity | muIAP, CDP-Star luminescence, 30 min; active compounds read high; 1 = vehicle-only enzyme signal, 0 = enzyme-free wells | 330,000 tested, 0.24% active | activation factor at 10 µM;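 active = activation factor of at least 2 at 20 µM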
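System: mouse IAP enzyme. Reagent: CDP-Star chemiluminescent phosphatase substrate. Benchmarks: DMSO wells, no-enzyme wells. Times: 30 min enzyme-substrate-compound incubation at room temperature. Detection: luminescence from enzymatic CDP-Star hydrolysis. Doses: test compounds delivered from DMSO solution.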
mIAP block: mouse IAP inhibition; purified mouse IAP, CDP-Star luminescence, 30 min; inhibition, % at 10 µM; 330,000 tested, 0.2% active; AID 2806;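 active = inhibition of at least 40% at 10 µM in the primary screen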;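 also: plate controls were DMSO with enzyme for no effect and no enzyme wells for full effect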
Starred values were filed as active, the others as inactive; x = not tested or not shown. Only some compounds are listed: those with a hit (about 0.72% of all), similar ones and a draw of the others.

SMILES | hIAP act | bIAP inhibitor | bIAP act | hIAP block | mIAP activ | mIAP block
Cc1cc(C)c(S(=O)(=O)Nc2ccc(O)c(Sc3ncn[nH]3)c2)c(C)c1 | 0.93 | 2 | 1 | 7 | 0.31 | 69*
Cc1ccc(NP(=O)(Nc2ccc(C)cc2)Nc2ccc(C)cc2)cc1 | 1.3 | -22 | 1.2 | -25 | 2.5* | -146
CCOC(=O)c1ccc2c(c1)nc(SC/C(O)=C(\C#N)c1nc3ccccc3[nH]1)n2CC | 1 | 8 | 0.9 | -3 | 0.92 | 8
COc1cccc(C(O)c2nc3ccccc3n2C(C)C)c1 (centres undefined) | 1.1 | -105 | 2.1* | -14 | 0.97 | 3
COc1ccc(OC)c(S(=O)(=O)N2CCC(C(=O)Nc3cccc(C(F)(F)F)c3)CC2)c1 | 1.1 | 0 | 1 | -11 | 2.6* | -156
Cc1ccc(S(=O)(=O)N2CCC(C(=O)Nc3ccc(S(=O)(=O)N4CCCC4)cc3)CC2)cc1 | 1.1 | x | x | -5 | 1.7 | -67
O=C(Cn1nc(C(=O)O)c2ccccc2c1=O)Nc1ccc(F)cc1F | 1.1 | x | x | -12 | 1.1 | -12
CCOC(=O)c1ccc(NC(=S)NCCc2ccccc2F)cc1 | 1.2 | 12 | 0.9 | -20 | 2.2* | -124
COc1cccc(NC(=O)C2CCN(S(=O)(=O)c3ccc4c(c3)OCCO4)CC2)c1 | 0.84 | -152 | 2.5* | 16 | 1.5 | -49
COc1ccc(NC(=O)COc2cccc3c2OC(C)(C)C3)cc1OC | 0.82 | x | x | 18 | 1.1 | -7
COc1ccc2[nH]c3c(c2c1)CCN1C(=O)C(CC(=O)NC/C=C(\C)CCC=C(C)C)C[C@H](C(=O)N2CCCCC2)[C@@]31C (some centres undefined) | x | x | x | x | 2* | -100
CCc1cccc(CN2CCC(CNC(=O)Nc3ccc(Cl)cc3)CC2)c1 | 1.4 | -38 | 1.4 | -43 | 3.6* | -259
CC(C)Nc1nc(NC(C)C)nc(N(C)C#N)n1 | 1 | -4 | 1 | 0 | 0.92 | 8
CCc1ccc(-c2nc(C)c(CCO)c(=O)[nH]2)cc1 | 1.1 | 16 | 0.8 | -14 | 1.1 | -7
COc1ccc(C(C(=O)NC2CCCC2)N(Cc2cccs2)C(=O)c2ccn[nH]2)cc1OC (centres undefined) | 1.4 | -131 | 2.3* | -41 | 1.3 | -29
COc1ccc(-c2cc(C(=O)Nc3cccc(O)c3)no2)cc1 | 0.83 | x | x | 17 | 0.99 | 1
Cc1ncc([N+](=O)[O-])n1CCOC(=O)C12CC3CC(CC(C3)C1)C2 | 1 | -1 | 1 | 0 | 0.97 | 3
O=C(Nc1ccccc1-c1ccccc1)NC1CC2CCCC(C1)N2CCc1ccccc1 (centres undefined) | 0.9 | -8 | 1.1 | 10 | 2.3* | -131
O=C(Nc1cccc(C(F)(F)F)c1)NC1CCN(S(=O)(=O)c2ccc(F)cc2)CC1 | 0.93 | 12 | 0.9 | 7 | 2.3* | -134
O=C(N1CCN(c2ccccc2F)CC1)C1(c2cccs2)CCOCC1 | 0.93 | -275 | 3.7* | 7 | 1 | -3
COc1ccc(S(=O)(=O)N(C)C[C@H]2Oc3ccc(NC(=O)Nc4ccc5c(c4)OCO5)cc3CC(=O)N([C@@H](C)CO)C[C@@H]2C)cc1 | 1.2 | x | x | -18 | 1.4 | -44
CC(Cc1cccs1)NC(=O)Nc1cccc(Cl)c1 (centres undefined) | 0.94 | 30 | 0.7 | 6 | 2.3* | -127
C[C@@H](C(=O)Nc1ccc2ccccc2c1)[C@H]1C[C@]1(C)[C@H](NC(=O)OCc1ccccc1)c1ccccc1 | 1 | 8 | 0.9 | -2 | 1.5 | -50
C#CCOCCOCCOCCNc1nc(N2CCN(C(=O)[C@H]([C@@H](C)CC)n3cc(CCCN=C(N)N)nn3)CC2)nc(N2CCN(C(=O)[C@H]([C@@H](C)CC)n3cc(CCCN=C(N)N)nn3)CC2)n1 | 0.75 | 32 | 0.7 | 25 | 1.1 | -8
CCN1/C(=C/C=C/c2oc3ccc4ccccc4c3[n+]2CC)Oc2ccc3ccccc3c21 | 0.56 | -9 | 1.1 | 44* | 0.53 | 47*
SMILES | hIAP act | bIAP inhibitor | bIAP act | hIAP block | mIAP activ | mIAP block
Cc1ccc(Nc2nc(/N=C/NO)n[nH]2)cc1C | 2.5* | -18 | 1.2 | -149 | 0.97 | 3
Cc1cc(C)cc(NC(=S)NCCSc2ccc(Cl)cc2)c1 | 1 | -4 | 1 | -2 | 2.3* | -128
C[C@H](CO)N1C[C@H](C)[C@@H](CN(C)S(=O)(=O)c2ccccc2)Oc2ccc(NC(=O)Nc3ccc4c(c3)OCO4)cc2C1=O | 1 | x | x | -2 | 2.6* | -159
Cc1cccc(NC(=S)NCCSc2ccc(Cl)cc2)c1 | 1.1 | 40 | 0.6 | -14 | 2.2* | -123
CNc1nc2c(c(=O)[nH]c(=O)n2C)n1CCCc1ccccc1 | 1.1 | x | x | -6 | 0.96 | 4
CCOc1ccc(C(C)NC(=S)NCc2ccc(Cl)cc2)cc1 (centres undefined) | 1.2 | -8 | 1.1 | -16 | 4* | -301
Cc1occc1C(=O)NNC(=O)c1cccc(F)c1 | 1 | 1 | 1 | 0 | 1 | -5
O=C(O)c1ccccc1C(=O)NCc1ccccc1 | 1 | 0 | 1 | -3 | 0.94 | 6
COc1cc(/C=C(\C#N)C(=O)N2CCOCC2)cc(Br)c1O | 1.2 | -2 | 1 | -16 | 0.97 | 3
FC(F)(F)Sc1ccc(NC(=S)NCc2ccccc2)cc1 | 1 | x | x | 0 | 2.3* | -132
Cc1ccc(NC(Cc2cc(C)no2)c2ccccc2)cc1 (centres undefined) | 0.99 | -10 | 1.1 | 1 | 1.2 | -16
COc1ccc(Cc2nc3ccc(C(=O)NCc4ncc(C)[nH]4)cc3o2)cc1OC | 0.94 | x | x | 6 | 0.5 | 50*
CC(C)(C)C(=O)CC(=O)Nc1ccc(Cl)c(N)c1 | 0.97 | 5 | 0.9 | 3 | 0.96 | 4
CCc1ccc(C(=O)NNC(=O)CC2OC(=O)c3ccccc32)cc1 (centres undefined) | 1.1 | x | x | -9 | 0.93 | 8
COc1ccc(CNC(=S)Nc2cccc(Cl)c2)cc1 | 0.83 | x | x | 17 | 2.7* | -172
CN(C)NC(=S)Nc1cccc(C(F)(F)F)c1 | 0.89 | x | x | 11 | 0.94 | 6
Clc1ccc(-n2nnc(-c3cccnc3Cl)n2)cc1Cl | 0.95 | 10 | 0.9 | 5 | 0.51 | 49*
